# Laboratory results reported in the array DNA melting data of Ke et al. (doi:10.1101/2024.01.08.574731).
# Assays:
# [1] = folding enthalpy; higher = less favourable; fluorescence melt of hairpins on a sequencing array, two-state fit; conditions: sodium 0.088 M
# How it was run: (§1)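 In 50 mM Na-HEPES pH 8.0 containing 25 mM NaCl, hairpins from the library on a sequenced MiSeq flow cell were imaged for Cy3 fluorescence at 2.5 °C steps up to 60 °C, with Cy3 and quencher oligos annealed. After normalisation to pre-quench Cy3 and to control constructs, two-state fits with bootstrapping gave melting temperature and folding enthalpy. Four replicates were combined by inverse-variance weighting, and fitted temperatures were shifted up by 9.35 °C to match UV melts.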
# [2] = melting temperature; fluorescence melt of hairpins on a sequencing array, two-state fit, raised by 9.35 °C to match UV melts; conditions: sodium 0.088 M
# How it was run: as §1
Sequence,folding enthalpy [1],Tm [2]
GCCACGCGAAAGCGTTGC ((.((((....)))).)),-20.2 kcal/mol,57.6 °C
GTGAAGAAATTCAC (((((....))))),-18.8 kcal/mol,38.3 °C
GACCACGGAAACGTAGCC (.(.(((....))).).),-9.48 kcal/mol,23.6 °C
CGCAGCGGAAACGCCGCG (((.(((....))).))),-34 kcal/mol,58 °C
GCGCAAGGAAACTTACGC (((.(((....))).))),-30.6 kcal/mol,46 °C
GAGAAGCGAAAGCTCCTC (((.(((....))).))),-21.7 kcal/mol,45.1 °C
GACACGGGAAACCGCGTC (((.(((....))).))),-47.8 kcal/mol,50.9 °C
GTGCCCGAAAGGGTCCAC ((((((....)))..))),-10.3 kcal/mol,41 °C
GATCACTAACGTGATC ((((((....)))))),-33.1 kcal/mol,54.9 °C
GTGCCCGAAAGGGGCCAC ((((((....)))..))),-10.9 kcal/mol,47.7 °C
CGATGCGGAAACGCTTCG (((.(((....))).))),-41.7 kcal/mol,53 °C
GGATAAACGAAAGTTTCC (((..(((....)))))),-17.1 kcal/mol,27.7 °C
GAAGCTGGAAACAGTTTC (((.(((....))).))),-27.1 kcal/mol,41.6 °C
GCGCGTCGAAAGACACGC (((.(((....))).))),-45.5 kcal/mol,62.9 °C
GCGAGATTCGC ((((...)))),-17.1 kcal/mol,47.7 °C
GATCCGCTCCGGATC ((((((...)))))),-37.5 kcal/mol,59.2 °C
GATTTCGGAAACGAAACC (.(((((....))))).),-19.6 kcal/mol,35.8 °C
GATTATGGAAACGTAATC (((((.(....).))))),-36.5 kcal/mol,35.6 °C
CTCAGGAAACTGAG (((((....))))),-22.6 kcal/mol,46.3 °C
GAAGACACGAAAGTGTTC (((..(((....)))))),-10.1 kcal/mol,31.9 °C
TTGGGGAAACCCAA (((((....))))),-17.4 kcal/mol,43.4 °C
GCGAACATTCGC ((((....)))),-21.4 kcal/mol,48.2 °C
GATCTAGATATAGATC ((((((....)))))),-34.4 kcal/mol,46.8 °C

Sequence,folding enthalpy [1],Tm [2]
GCCCCTGGAAACAGGAGC ((.((((....)))).)),-30.6 kcal/mol,47.5 °C
GTACGCGGAAACACGTAC (((((.(....).))))),-34.1 kcal/mol,47.9 °C
CGTCTCGGAAACGAAACG (((.(((....))).))),-32.4 kcal/mol,38.5 °C
GTTGTCGAAAGACTCAAC ((((((....)))..))),-11.7 kcal/mol,27.7 °C
GGTCAGGGAAACCTGGCC ((.((((....)))).)),-42.2 kcal/mol,57.5 °C
GATCTATCTCTAGATC ((((((....)))))),-28.3 kcal/mol,39.6 °C
GTTTGCGAAAGCATGAAC ((((((....)))..))),-8.14 kcal/mol,26.4 °C
GCTTTGCGAAAGCTGAGC (((..((....))..))),-15.2 kcal/mol,56.8 °C
GCTCAGAAATGAGC (((((....))))),-26.8 kcal/mol,55.4 °C
GTGTACCGAAAGGTCAC (((.(((....)))))),-30.5 kcal/mol,53 °C
GTGGCTGGAAACGGCCAC (((((.(....).))))),-47.5 kcal/mol,64 °C
GATCTCATCTGAGATC ((((((....)))))),-39.9 kcal/mol,53.6 °C
GTCTTCGAAAGAAGCGAC ((((((....)))..))),-20 kcal/mol,44.7 °C
GCTGGGCGAAAGCGCTGC ((.(.((....)).).)),-31.7 kcal/mol,60 °C
GATCTGCATCCAGATC ((((((....)))))),-42 kcal/mol,46.7 °C
GATCATCAACATGATC ((((((....)))))),-28.6 kcal/mol,42.6 °C
CGGCCGGAAACGGAGCCG ((((((....)))..))),-34.7 kcal/mol,54.6 °C
GGAACGACGAAAGTCTCC (((..(((....)))))),-10.9 kcal/mol,27.6 °C
GAAGTGCCGAAAGGCTTC (((..(((....)))))),-7.5 kcal/mol,35.5 °C
GATTTCCGAAAGGACATC (((.(((....))).))),-27.1 kcal/mol,38 °C
GACGATGAAAATCGTC ((((((....)))))),-31.1 kcal/mol,61.1 °C
GCAGGTTCGAAAGAATGC (((..(((....)))))),-11.1 kcal/mol,30.9 °C
GCATGCCCGAAAGGGTGC (((..(((....)))))),-14.3 kcal/mol,44.4 °C

Sequence,folding enthalpy [1],Tm [2]
CGCTCGGAAACGAACGCG ((((((....)))..))),-19.4 kcal/mol,44.8 °C
GGACGTCGAAAGACCTCC (((.(((....))).))),-22.3 kcal/mol,41.2 °C
GGCAACGAAAGTTCTGCC ((((((....)))..))),-27.3 kcal/mol,40.4 °C
GATCTAGAGATAGATC ((((((....)))))),-26.2 kcal/mol,39.1 °C
GATATCCGAAAGGAAATC (((.(((....))).))),-27.2 kcal/mol,37.1 °C
GATGATACGAAAGTAATC (((..(((....)))))),-16.5 kcal/mol,27.5 °C
GGACGACGAAAGTCTTCC (((.(((....))).))),-27.1 kcal/mol,48.9 °C
GCGGGCCCGAAAGGGCGC (((..(((....)))))),-8.34 kcal/mol,58 °C
GATCGACACATCGATC ((((((....)))))),-38.5 kcal/mol,52.4 °C
GGCAGCGAAAGCTTAGCC ((((((....)))..))),-25.7 kcal/mol,51.7 °C
GTACAAGGAAACTTGTGC (.(((((....))))).),-22.3 kcal/mol,45.4 °C
GCGCTAGGAAACCAGCGC (((((.(....).))))),-45.4 kcal/mol,57.3 °C
GGAGCCGAAAGGCGTCC ((((((....))).))),-9.6 kcal/mol,53.4 °C
GACTGCGGAAACACAGTC (((((.(....).))))),-26.8 kcal/mol,47.4 °C
GTGGTACGAAAGTAGCAC (((.(((....))).))),-42 kcal/mol,63.2 °C
GATCGGTTCCCGATC ((((((...)))))),-39.3 kcal/mol,59.3 °C
GGACCCGCGAAAGCGTCC (((..(((....)))))),-12.4 kcal/mol,36.7 °C
TTGCGGAAACGCAA (((((....))))),-18.1 kcal/mol,57.6 °C
GATCGATTGTCGATC ((((((...)))))),-35.5 kcal/mol,51.3 °C
GCAGGGCGAAAGCTATGC (((..((....))..))),-20.4 kcal/mol,54.1 °C
GATCATCGTGATGATC ((((((....)))))),-38.4 kcal/mol,57.8 °C
GCTACCGGAAACGGCAGC (((.(((....))).))),-38.7 kcal/mol,51.8 °C
GACGCCGAAAGGCGCGTC ((((((....)))..))),-9.77 kcal/mol,49.6 °C
